For assay [1], the target named is T1, Adrenergic receptor alpha-1 (Rattus norvegicus, UniProt P15823+P23944+P43140).
T1 sequence (P15823 whole entry): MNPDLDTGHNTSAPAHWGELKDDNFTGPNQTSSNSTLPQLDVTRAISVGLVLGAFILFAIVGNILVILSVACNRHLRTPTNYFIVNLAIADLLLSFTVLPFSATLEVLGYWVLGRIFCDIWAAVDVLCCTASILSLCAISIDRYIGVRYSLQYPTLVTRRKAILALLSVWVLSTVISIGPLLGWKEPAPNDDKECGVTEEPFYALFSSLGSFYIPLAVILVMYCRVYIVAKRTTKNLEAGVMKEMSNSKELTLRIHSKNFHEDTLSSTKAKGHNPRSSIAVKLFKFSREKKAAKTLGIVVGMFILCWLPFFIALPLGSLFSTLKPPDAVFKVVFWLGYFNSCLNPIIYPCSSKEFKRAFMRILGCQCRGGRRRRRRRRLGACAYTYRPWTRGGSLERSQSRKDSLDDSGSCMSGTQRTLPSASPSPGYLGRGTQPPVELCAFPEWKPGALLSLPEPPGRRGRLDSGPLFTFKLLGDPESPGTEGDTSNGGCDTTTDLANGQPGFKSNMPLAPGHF
T1 sequence (P23944 whole entry): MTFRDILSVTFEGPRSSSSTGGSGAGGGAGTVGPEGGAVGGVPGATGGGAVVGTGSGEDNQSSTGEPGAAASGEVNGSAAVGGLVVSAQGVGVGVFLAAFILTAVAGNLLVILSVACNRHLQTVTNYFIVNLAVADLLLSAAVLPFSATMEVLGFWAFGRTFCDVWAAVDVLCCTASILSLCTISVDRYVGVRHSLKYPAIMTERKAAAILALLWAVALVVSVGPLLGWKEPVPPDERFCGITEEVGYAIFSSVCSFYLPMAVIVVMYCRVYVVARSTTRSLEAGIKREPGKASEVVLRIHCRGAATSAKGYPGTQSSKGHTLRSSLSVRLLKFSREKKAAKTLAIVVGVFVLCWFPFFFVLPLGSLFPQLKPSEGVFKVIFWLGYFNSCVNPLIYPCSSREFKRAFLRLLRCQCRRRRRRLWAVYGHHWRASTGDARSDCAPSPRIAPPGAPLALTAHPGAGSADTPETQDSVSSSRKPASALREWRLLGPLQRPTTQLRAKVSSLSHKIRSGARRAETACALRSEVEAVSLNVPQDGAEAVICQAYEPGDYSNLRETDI
T1 sequence (P43140 whole entry): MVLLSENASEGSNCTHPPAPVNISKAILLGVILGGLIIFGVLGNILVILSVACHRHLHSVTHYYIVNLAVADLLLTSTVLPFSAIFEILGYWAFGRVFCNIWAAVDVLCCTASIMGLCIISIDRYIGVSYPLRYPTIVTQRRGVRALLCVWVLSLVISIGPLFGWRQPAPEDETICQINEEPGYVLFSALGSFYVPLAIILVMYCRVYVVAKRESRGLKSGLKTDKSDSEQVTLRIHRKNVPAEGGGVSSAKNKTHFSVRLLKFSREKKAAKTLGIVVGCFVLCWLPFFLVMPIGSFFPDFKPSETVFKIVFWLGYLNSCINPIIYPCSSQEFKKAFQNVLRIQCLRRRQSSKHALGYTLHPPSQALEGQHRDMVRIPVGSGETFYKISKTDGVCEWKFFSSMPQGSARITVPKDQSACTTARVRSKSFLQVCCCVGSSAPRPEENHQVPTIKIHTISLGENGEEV
Put plainly: The compound was evaluated for the alpha-1 adrenergic receptor antagonistic activity in rat vas deferens vs methoxamine alpha-1 adrenoceptor antagonism. It is filed as functional, tissue-based. The gist of the method:
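Vasa deferentia from Sprague-Dawley rats (180–250 g) mounted at 1 g resting tension in oxygenated Krebs at 31 °C. Methoxamine was the reference α1 agonist. Agonist concentration-effect curves were run without and with at least three antagonist concentrations after 10 min preincubation. Potency was taken from Schild analysis, mean of at least three preparations from separate animals.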

Assay [2] deals with T1, Adrenergic receptor alpha-1. Put plainly: Binding affinity against alpha-1 adrenergic receptor was determined by the displacement of [3H]prazosin from rat brain cortical membranes; value ranges from 6.06-7.06. It is filed as cell membranes, Membrane. The method in brief: (§1)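 Rat cortex was homogenized in 50 mM Tris pH 7.7, washed twice by centrifugation at 48000g and resuspended in 150 volumes. […] Nonspecific binding was defined with 10 μM phentolamine. Bound label was counted on filters, in triplicate. IC50 by logit plot, converted to Ki by Cheng-Prusoff.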

Assay [3] addresses T2, Adrenergic receptor alpha-2 (Rattus norvegicus, UniProt P22086+P19328+P22909).
T2 sequence (P22086 whole entry): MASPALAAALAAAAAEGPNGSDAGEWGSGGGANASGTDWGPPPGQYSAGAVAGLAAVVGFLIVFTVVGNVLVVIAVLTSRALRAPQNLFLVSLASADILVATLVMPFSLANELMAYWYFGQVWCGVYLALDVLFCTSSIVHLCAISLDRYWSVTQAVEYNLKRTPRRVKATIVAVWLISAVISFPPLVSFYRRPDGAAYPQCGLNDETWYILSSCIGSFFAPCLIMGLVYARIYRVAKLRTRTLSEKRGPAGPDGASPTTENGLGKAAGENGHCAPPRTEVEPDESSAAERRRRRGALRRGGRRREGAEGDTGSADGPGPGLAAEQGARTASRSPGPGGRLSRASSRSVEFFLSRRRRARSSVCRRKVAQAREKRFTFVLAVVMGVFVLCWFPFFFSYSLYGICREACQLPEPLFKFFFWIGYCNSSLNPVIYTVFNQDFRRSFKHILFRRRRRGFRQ
T2 sequence (P19328 whole entry): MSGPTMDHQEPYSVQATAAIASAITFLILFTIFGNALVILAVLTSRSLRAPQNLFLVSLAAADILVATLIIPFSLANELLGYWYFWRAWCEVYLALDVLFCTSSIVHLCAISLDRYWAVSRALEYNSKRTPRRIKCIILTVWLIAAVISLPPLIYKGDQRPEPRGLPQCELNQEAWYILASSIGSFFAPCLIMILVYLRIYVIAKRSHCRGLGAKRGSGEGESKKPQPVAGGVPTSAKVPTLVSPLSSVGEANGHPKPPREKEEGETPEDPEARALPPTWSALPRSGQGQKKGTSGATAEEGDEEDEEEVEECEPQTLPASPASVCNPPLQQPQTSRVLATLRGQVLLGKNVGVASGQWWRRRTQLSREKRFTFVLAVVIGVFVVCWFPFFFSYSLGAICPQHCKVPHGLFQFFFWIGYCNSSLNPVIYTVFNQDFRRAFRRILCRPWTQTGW
T2 sequence (P22909 whole entry): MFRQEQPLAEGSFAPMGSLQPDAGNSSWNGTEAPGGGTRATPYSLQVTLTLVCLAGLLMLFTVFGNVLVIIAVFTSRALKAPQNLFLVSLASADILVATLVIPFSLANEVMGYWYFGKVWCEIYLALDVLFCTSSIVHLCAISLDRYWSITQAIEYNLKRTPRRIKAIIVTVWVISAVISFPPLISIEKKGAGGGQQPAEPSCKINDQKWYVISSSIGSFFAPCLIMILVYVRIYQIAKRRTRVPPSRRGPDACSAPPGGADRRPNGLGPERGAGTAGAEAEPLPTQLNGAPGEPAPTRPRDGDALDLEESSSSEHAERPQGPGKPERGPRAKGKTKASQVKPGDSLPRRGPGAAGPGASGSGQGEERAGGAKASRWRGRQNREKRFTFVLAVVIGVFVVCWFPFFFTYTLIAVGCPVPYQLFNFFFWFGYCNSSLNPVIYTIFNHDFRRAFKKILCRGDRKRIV
Description: Alpha-2 adrenergic receptor antagonistic activity in rat vas deferens vs clonidine. It is filed as functional, tissue-based.

Assay [4] addresses T2, Adrenergic receptor alpha-2. Description: Binding affinity against alpha-2 adrenergic receptor was determined by the displacement of [3H]clonidine from rat brain cortical membranes. It is filed as cell membranes, Membrane.
Assay [5] shares this target. Put plainly: Alpha-2 adrenergic receptor antagonistic activity in rat vas deferens vs clonidin. It is filed as functional, tissue-based. The gist of the method:
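Vasa deferentia from Sprague-Dawley rats (180–250 g) mounted between platinum ring electrodes at 1 g resting tension in oxygenated Krebs at 37 °C. Single-pulse electrical stimulation (1 ms, 0.15 Hz, lowest voltage giving maximal contraction).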

In assay [6] the target is T1, Adrenergic receptor alpha-1. Description: Binding affinity against alpha-1 adrenergic receptor was determined by the displacement of [3H]prazosin from rat brain cortical membranes; value ranges from 7.8-34.6. It is filed as cell membranes, Membrane. The gist of the method: as §1
The target of assay [7] is T2, Adrenergic receptor alpha-2. Description: The compound was evaluated for the alpha-2 adrenergic receptor agonistic activity in rat vas deferens; the effect was not yohimbine reversible.
In a further assay the test system is Mus musculus. Description: Antagonistic activity against clonidine-induced antinociception in mouse after po administration. It is filed as functional. The gist of the method: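 Swiss Webster mice (18–24 g), 10 per treatment. Test compound was given orally in 0.9% NaCl at 10 mL/kg. […] Mice were observed 5–10 min after PPQ, and those writhing at least 3 times were counted as percent reversal.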

In assay [8] the target is T1, Adrenergic receptor alpha-1. Put plainly: Binding affinity against alpha-1 adrenergic receptor was determined by the displacement of [3H]prazosin from rat brain cortical membranes; value ranges from 4.6-30.6. It is filed as cell membranes, Membrane. The method in brief:
as §1

The target of assay [9] is T2, Adrenergic receptor alpha-2. Description: The compound was evaluated for the alpha-2 adrenergic receptor activity in rat vas deferens. The gist of the method:
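Isolated vasa deferentia from Sprague-Dawley rats (180–250 g) mounted between platinum ring electrodes at 1 g resting tension in oxygenated Krebs at 37 °C. Single-pulse electrical stimulation (1 ms, 0.15 Hz, lowest voltage giving maximal contraction); inhibition of twitch contractions gives IC50 for agonists. Mean of at least three experiments, separate animals.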

Regarding `C=CCN1c2ccccc2CC1C1=NCCN1` (configuration not stated), the pA2 in assay [1] came to 8.02; in assay [3], 9.07. The figures for the Ki in [2] and in assay [4] were 6.56 nM and 0.47 nM, respectively.

With `CN1c2ccc(F)cc2CC1C1=NCCN1` (configuration not stated), the pA2 in assay [5] was 8.45; in assay [1] it was 8.03. Besides, the figures for the Ki in assay [6] and in assay [4] were 16.4 nM and 0.91 nM, respectively.

For `COC[C@@]1(C2=NCCN2)Cc2ccccc2N1C`, in [4], the Ki is on record as 38 nM. Further, the IC50 in [7] turned out to be 131 nM.

As to `CN1c2ccccc2CC1C1=NCCN1` (configuration not stated), the pA2 in [5] was found to be 8.65; in assay [1], 7.75. For the same compound, in the assay on Mus musculus, it took a dose of 1.3 mg/kg to reach the 50% effect level (ED50). Also, the figures for the Ki in assay [4] and in assay [8] were 0.45 nM and 10.5 nM, respectively.

On to `CSC[C@@]1(C2=NCCN2)Cc2ccccc2N1C`, for which the IC50 in assay [9] is 179 nM. In assay [4], this compound came in with a Ki of 13.2 nM.

For the origin of these results see ChEMBL document CHEMBL1123827, “Alpha 2-adrenergic agonists/antagonists: the synthesis and structure-activity relationships of a series of indolin-2-yl and tetrahydroquinolin-2-yl imidazolines” (J Med Chem, 1987).
